Reference: ChEMBL document CHEMBL3868583, “6-Aryl substituted 4-(4-cyanomethyl) phenylamino quinazolines as a new class of isoform-selective PI3K-alpha inhibitors” (Eur J Med Chem, 2016)
Converted amounts (≈) assume the structure as drawn.

Key:
[1] = molecular target: T1, Phosphatidylinositol 4,5-bisphosphate 3-kinase catalytic subunit beta isoform (Homo sapiens, UniProt P42338); assay: Inhibition of PI3Kbeta (unknown origin) using diC8 PIP2 as substrate after 60 mins by ADP-glo assay
[2] = molecular target: T2, Phosphatidylinositol 4,5-bisphosphate 3-kinase catalytic subunit delta isoform (Homo sapiens, UniProt O00329); assay: Inhibition of PI3Kdelta (unknown origin) using diC8 PIP2 as substrate after 120 mins by ADP-glo assay
T2 sequence (O00329 whole entry): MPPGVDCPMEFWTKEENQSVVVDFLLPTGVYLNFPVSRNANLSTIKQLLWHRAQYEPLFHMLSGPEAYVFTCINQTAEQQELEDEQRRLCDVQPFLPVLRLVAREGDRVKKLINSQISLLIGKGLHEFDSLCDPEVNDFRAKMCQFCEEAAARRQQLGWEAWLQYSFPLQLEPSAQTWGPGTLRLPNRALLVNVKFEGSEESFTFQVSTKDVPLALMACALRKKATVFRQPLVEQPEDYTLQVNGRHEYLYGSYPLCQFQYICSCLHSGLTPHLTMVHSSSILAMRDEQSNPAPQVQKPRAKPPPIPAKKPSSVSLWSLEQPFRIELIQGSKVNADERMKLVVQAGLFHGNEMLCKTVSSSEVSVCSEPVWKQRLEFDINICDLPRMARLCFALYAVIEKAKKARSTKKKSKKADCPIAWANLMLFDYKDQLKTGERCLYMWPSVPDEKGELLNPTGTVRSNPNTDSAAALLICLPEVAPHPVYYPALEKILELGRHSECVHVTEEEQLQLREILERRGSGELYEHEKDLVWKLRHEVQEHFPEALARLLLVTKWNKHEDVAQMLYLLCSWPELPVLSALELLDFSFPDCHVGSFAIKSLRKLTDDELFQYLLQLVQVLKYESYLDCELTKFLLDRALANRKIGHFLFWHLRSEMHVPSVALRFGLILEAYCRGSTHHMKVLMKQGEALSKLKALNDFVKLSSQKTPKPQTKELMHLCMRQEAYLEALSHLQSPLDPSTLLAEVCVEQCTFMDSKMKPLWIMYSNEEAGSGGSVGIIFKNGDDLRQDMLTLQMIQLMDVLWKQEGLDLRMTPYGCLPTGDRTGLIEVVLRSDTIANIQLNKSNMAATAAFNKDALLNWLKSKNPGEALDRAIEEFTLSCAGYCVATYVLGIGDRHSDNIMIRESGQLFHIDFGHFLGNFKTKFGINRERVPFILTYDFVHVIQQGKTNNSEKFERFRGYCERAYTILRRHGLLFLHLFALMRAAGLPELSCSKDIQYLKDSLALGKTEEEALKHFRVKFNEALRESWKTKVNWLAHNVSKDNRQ
Method in brief: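 Delta isoform reacted 120 min in glycine-NaOH pH 8.5 buffer (50 mM KCl, 2.5 mM MgCl2, 1 mM DTT, 0.05% CHAPS) with 0.01 mM ATP and 0.05 mM diC8 PIP2; ADP formed detected by ADP-Glo (40 min) plus detection buffer (40 min) luminescence. Dundee profiling centre.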

[3] = Cytotoxicity against human PC3 cells assessed as cell growth inhibition after 48 hrs by MTT assay; type: functional; details: PC-3, 48 h
Method in brief: (§1)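 MTT assay: 3 × 10^3 cells/well seeded, compounds added after 24 h at final […], 48 h exposure. MTT (2.5 mg/mL in PBS) added, formazan dissolved in DMSO, absorbance 570 nm. Viability as % of untreated; three independent experiments, mean ± SD.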

[4] = molecular target: T3, Phosphatidylinositol 4,5-bisphosphate 3-kinase catalytic subunit gamma isoform (Homo sapiens, UniProt P48736); assay: Inhibition of PI3Kgamma (unknown origin) using diC8 PIP2 as substrate after 75 mins by ADP-glo assay
[5] = Cytotoxicity against human A375 cells assessed as cell growth inhibition after 48 hrs by MTT assay; type: functional; details: A-375, 48 h; method in brief: as §1
[6] = Cytotoxicity against human HL60 cells assessed as cell growth inhibition after 48 hrs by MTT assay; type: functional; details: HL-60, 48 h; method in brief: as §1
[7] = molecular target: T4, Phosphatidylinositol 4,5-bisphosphate 3-kinase catalytic subunit alpha isoform (Homo sapiens, UniProt P42336); assay: Inhibition of PI3Kalpha (unknown origin) using diC8 PIP2 as substrate after 80 mins by ADP-glo assay
[8] = Cytotoxicity against human MCF7 cells assessed as cell growth inhibition after 48 hrs by MTT assay; type: functional; details: MCF7, 48 h; method in brief: as §1
[9] = Cytotoxicity against human PANC1 cells assessed as cell growth inhibition after 48 hrs by MTT assay; type: functional; details: PANC-1, 48 h; method in brief: as §1
Mus musculus [10] = assay: Toxicity in Swiss mouse implanted with Swiss mouse EAT cells assessed as body weight at 22 mg/kg, ip administered for 1 to 9 days measured on day 9 (reference value: 22.8 g); type: organism-based; details: in vivo
Method in brief: (§2)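 EAC cells harvested from 8–10-day ascitic Swiss mice; 1×10^7 cells injected intramuscularly into right thigh of Swiss male mice on day 0. Randomized next day: treated n=7, saline control n=10 (0.2 ml i.p.). Dosing i.p. days 1–9. […] Body weight and mortality tracked.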

Mus musculus [11] = assay: Toxicity in Swiss mouse implanted with Swiss mouse EAT cells assessed as mortality at 22 mg/kg, ip administered for 1 to 9 days measured on day 9 and 13; type: organism-based; details: in vivo; method in brief: as §2
Mus musculus [12] = assay: Toxicity in Swiss mouse implanted with Swiss mouse EAT cells assessed as body weight at 22 mg/kg, ip administered for 1 to 9 days measured on day 13 (reference value: 24.1 g); type: organism-based; details: in vivo; method in brief: as §2
[13] = Anticancer activity against Swiss mouse EAT cells implanted in Swiss mouse assessed as tumor growth inhibition at 22 mg/kg, ip administered for 1 to 9 days measured on day 13 relative to control; type: functional; details: read-out: TGI
Mus musculus [14] = assay: Toxicity in Swiss mouse implanted with Swiss mouse EAC cells assessed as body weight at 20 mg/kg, ip administered for 1 to 9 days measured on day 1 (reference value: 22.8 g); type: organism-based, Ehrlich; details: in vivo
Method in brief: (§3)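 1×10^7 EAC cells injected intraperitoneally into Swiss mice on day 0. Mice randomized next day: treated groups n=7, saline control n=10 (0.2 ml i.p.). Dosing i.p. days 1–9. Sacrifice on day 12; ascitic fluid collected from the peritoneal cavity. % tumor growth inhibition from total tumor cell count versus control. Body weight and mortality tracked.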

Mus musculus [15] = assay: Toxicity in Swiss mouse implanted with Swiss mouse EAT cells assessed as body weight at 22 mg/kg, ip administered for 1 to 9 days measured on day 5 (reference value: 22.6 g); type: organism-based; details: in vivo; method in brief: as §2
Mus musculus [16] = assay: Toxicity in Swiss mouse implanted with Swiss mouse EAC cells assessed as mortality at 20 mg/kg, ip administered for 1 to 9 days measured on day 12; type: organism-based, Ehrlich; details: in vivo; method in brief: as §3
Mus musculus [17] = assay: Toxicity in Swiss mouse implanted with Swiss mouse EAC cells assessed as body weight at 20 mg/kg, ip administered for 1 to 9 days measured on day 9 (reference value: 27.7 g); type: organism-based, Ehrlich; details: in vivo; method in brief: as §3
Mus musculus [18] = assay: Toxicity in Swiss mouse implanted with Swiss mouse EAT cells assessed as body weight at 22 mg/kg, ip administered for 1 to 9 days measured on day 1 (reference value: 21.6 g); type: organism-based; details: in vivo; method in brief: as §2
Mus musculus [19] = assay: Toxicity in Swiss mouse implanted with Swiss mouse EAC cells assessed as body weight at 20 mg/kg, ip administered for 1 to 9 days measured on day 12 (reference value: 28.4 g); type: organism-based, Ehrlich; details: in vivo; method in brief: as §3
[20] = Anticancer activity against Swiss mouse EAC cells implanted in Swiss mouse assessed as tumor growth inhibition at 20 mg/kg, ip administered for 1 to 9 days measured on day 12 relative to control; type: functional; details: Ehrlich, read-out: TGI; method in brief: as §3
Mus musculus [21] = assay: Toxicity in Swiss mouse implanted with Swiss mouse EAC cells assessed as body weight at 20 mg/kg, ip administered for 1 to 9 days measured on day 5 (reference value: 26.2 g); type: organism-based, Ehrlich; details: in vivo; method in brief: as §3
[22] = molecular target: T4, Phosphatidylinositol 4,5-bisphosphate 3-kinase catalytic subunit alpha isoform; assay: Inhibition of PI3Kalpha (unknown origin) using diC8 PIP2 as substrate at 0.5 uM after 80 mins by ADP-glo assay
Homo sapiens [23] = species: Homo sapiens; assay: Selectivity ratio of IC50 for PI3Kbeta (unknown origin) to IC50 for PI3Kalpha (unknown origin)
Homo sapiens [24] = species: Homo sapiens; assay: Selectivity ratio of IC50 for PI3Kgamma (unknown origin) to IC50 for PI3Kalpha (unknown origin)
Homo sapiens [25] = species: Homo sapiens; assay: Selectivity ratio of IC50 for PI3Kdelta (unknown origin) to IC50 for PI3Kalpha (unknown origin)
[26] = Thermodynamic equilibrium solubility of compound in water up to 300 ug after 4 hrs by UV absorbance method; type: physicochemical; details: read-out: Therm_solubility
Method in brief: (§4)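 Methanol stock evaporated in wells to give 1–300 µg solid; 200 µl medium (water, PBS, SGF or SIF) added, shaken 300 rpm 4 h at 25 ± 1 °C, equilibrated overnight, centrifuged; supernatant UV absorbance at λmax; saturation point from concentration–absorbance curve; triplicate.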

[27] = Thermodynamic equilibrium solubility of compound in simulated gastric fluid up to 300 ug after 4 hrs by UV absorbance method; type: ADME; details: read-out: Therm_solubility; method in brief: as §4
[28] = Thermodynamic equilibrium solubility of compound in PBS up to 300 ug after 4 hrs by UV absorbance method; type: physicochemical; details: read-out: Therm_solubility; method in brief: as §4
[29] = Thermodynamic equilibrium solubility of compound in simulated intestinal fluid up to 300 ug after 4 hrs by UV absorbance method; type: ADME; details: read-out: Therm_solubility; method in brief: as §4
[30] = molecular target: T3, Phosphatidylinositol 4,5-bisphosphate 3-kinase catalytic subunit gamma isoform
[31] = molecular target: T1, Phosphatidylinositol 4,5-bisphosphate 3-kinase catalytic subunit beta isoform; assay: Inhibition of PI3Kbeta (unknown origin)
[32] = molecular target: T4, Phosphatidylinositol 4,5-bisphosphate 3-kinase catalytic subunit alpha isoform; assay: Inhibition of PI3Kalpha (unknown origin)
Method in brief: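 Run by a kinase profiling service. Reaction 80 min. ADP-Glo reagent added for 40 min, then kinase detection buffer for 40 min. Luminescence read.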

[33] = molecular target: T2, Phosphatidylinositol 4,5-bisphosphate 3-kinase catalytic subunit delta isoform; assay: Inhibition of PI3Kdelta (unknown origin)
Method in brief: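 Substrate was 0.05 mM diC8 PIP2 with 0.01 mM ATP, and the kinase reaction ran 120 min. ADP produced was read by ADP-Glo luminescence: 40 min with ADP-Glo reagent, then 40 min with detection buffer.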

T1 sequence (P42338 whole entry, canonical isoform): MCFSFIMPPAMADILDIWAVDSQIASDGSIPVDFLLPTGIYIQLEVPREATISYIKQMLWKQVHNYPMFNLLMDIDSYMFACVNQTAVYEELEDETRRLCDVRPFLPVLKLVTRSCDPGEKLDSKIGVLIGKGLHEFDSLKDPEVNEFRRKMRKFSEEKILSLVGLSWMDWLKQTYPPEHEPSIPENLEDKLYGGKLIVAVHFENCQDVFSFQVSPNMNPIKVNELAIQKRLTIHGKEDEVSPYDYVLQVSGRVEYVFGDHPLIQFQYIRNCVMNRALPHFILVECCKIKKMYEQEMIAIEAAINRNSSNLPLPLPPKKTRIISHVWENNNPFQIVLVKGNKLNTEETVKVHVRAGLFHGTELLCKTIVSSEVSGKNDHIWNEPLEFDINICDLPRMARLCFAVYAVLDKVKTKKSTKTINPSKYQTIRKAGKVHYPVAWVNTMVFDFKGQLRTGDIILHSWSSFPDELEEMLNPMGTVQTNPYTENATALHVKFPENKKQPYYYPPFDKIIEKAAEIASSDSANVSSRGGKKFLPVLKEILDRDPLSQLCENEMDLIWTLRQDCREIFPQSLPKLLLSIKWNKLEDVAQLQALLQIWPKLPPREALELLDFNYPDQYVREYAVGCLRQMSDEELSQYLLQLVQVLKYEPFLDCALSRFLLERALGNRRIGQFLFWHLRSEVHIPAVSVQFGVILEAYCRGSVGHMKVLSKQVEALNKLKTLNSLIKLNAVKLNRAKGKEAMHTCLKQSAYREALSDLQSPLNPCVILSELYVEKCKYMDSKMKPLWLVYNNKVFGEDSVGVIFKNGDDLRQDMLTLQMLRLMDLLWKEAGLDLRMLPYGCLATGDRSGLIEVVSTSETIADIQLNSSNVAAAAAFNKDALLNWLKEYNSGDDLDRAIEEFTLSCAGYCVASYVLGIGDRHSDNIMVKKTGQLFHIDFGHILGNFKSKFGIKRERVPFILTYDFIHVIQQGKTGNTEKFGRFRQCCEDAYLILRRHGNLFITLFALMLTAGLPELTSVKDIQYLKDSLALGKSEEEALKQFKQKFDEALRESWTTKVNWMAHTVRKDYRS
T4 sequence (P42336 whole entry, canonical isoform): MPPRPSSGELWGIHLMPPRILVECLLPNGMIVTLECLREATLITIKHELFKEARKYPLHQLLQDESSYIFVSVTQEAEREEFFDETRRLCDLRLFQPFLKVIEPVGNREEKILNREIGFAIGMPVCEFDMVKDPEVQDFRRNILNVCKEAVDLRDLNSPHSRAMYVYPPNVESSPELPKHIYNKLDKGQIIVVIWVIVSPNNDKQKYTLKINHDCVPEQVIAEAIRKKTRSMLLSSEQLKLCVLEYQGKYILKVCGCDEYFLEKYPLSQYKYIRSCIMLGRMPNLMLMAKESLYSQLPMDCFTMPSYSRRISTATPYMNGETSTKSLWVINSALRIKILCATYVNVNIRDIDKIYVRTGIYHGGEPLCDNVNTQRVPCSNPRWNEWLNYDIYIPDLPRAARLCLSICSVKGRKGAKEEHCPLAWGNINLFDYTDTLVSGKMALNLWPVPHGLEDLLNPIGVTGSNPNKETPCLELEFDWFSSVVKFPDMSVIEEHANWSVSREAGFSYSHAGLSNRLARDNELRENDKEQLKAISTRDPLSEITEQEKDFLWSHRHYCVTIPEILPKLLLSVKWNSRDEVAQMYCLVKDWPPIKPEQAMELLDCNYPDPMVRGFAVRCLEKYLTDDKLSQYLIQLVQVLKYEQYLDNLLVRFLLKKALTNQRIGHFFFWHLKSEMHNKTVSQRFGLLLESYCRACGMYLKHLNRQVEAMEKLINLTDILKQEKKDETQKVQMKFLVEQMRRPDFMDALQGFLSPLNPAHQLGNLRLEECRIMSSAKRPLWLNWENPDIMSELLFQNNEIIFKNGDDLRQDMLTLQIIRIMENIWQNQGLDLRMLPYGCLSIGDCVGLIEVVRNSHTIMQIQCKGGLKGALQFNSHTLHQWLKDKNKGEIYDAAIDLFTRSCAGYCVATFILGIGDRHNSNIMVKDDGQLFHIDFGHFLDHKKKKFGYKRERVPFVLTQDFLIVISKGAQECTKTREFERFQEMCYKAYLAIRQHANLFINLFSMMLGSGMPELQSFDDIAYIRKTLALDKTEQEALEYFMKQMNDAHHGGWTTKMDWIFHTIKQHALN
T3 sequence (P48736 whole entry, canonical isoform): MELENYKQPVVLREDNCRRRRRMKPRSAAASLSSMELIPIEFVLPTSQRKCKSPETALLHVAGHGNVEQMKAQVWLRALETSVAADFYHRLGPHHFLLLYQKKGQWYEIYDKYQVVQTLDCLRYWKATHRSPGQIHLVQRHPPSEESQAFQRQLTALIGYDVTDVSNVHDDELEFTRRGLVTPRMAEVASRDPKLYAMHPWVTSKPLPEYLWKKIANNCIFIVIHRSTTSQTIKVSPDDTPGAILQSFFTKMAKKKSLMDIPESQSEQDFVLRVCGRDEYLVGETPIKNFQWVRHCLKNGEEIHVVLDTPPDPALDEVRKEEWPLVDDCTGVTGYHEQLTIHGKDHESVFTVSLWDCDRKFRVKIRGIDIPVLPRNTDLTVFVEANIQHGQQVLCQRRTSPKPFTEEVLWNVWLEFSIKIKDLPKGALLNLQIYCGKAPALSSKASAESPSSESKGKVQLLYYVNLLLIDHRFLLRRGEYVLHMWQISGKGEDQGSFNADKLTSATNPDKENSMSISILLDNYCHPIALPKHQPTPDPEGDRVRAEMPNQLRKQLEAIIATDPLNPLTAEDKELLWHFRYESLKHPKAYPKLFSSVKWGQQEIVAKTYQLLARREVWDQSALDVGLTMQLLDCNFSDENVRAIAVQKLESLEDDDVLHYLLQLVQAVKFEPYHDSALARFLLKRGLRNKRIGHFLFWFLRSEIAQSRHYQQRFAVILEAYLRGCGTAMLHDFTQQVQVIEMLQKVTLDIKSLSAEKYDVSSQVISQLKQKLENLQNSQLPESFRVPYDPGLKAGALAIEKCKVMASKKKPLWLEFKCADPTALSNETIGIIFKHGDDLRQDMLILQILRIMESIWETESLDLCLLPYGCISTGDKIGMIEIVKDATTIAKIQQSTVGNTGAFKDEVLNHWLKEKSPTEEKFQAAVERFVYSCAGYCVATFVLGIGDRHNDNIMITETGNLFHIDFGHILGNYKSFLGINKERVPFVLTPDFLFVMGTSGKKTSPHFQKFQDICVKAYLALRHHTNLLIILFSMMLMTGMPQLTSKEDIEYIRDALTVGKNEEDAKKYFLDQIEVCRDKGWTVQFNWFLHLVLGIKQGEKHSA

SMILES	IC50 [1]	IC50 [2]	GI50 [3]	IC50 [4]	GI50 [5]	GI50 [6]	IC50 [7]	GI50 [8]	GI50 [9]	inhibition [22]	Ratio IC50 (Homo sapiens [23])	Ratio IC50 (Homo sapiens [24])	Ratio IC50 (Homo sapiens [25])	further results
COc1cc2ncnc(Nc3ccc(CC#N)cc3)c2cc1OC	19 µM	55 µM	34 µM	40 µM	19 µM	47 µM	47 µM	40 µM	55 µM					
O=c1[nH]cc(F)c(=O)[nH]1 [FLUOROURACIL]														Activity (Mus musculus [10]): 21 g; Activity (Mus musculus [11]): Non-Toxic; Activity (Mus musculus [12]): 22.14 g; inhibition in vivo at 22 mg/kg [13]: 50%; Activity (Mus musculus [14]): 21.42 g; Activity (Mus musculus [15]): 20.85 g; Activity (Mus musculus [16]): Non-Toxic; Activity (Mus musculus [17]): 21.28 g; Activity (Mus musculus [18]): 20.14 g; Activity (Mus musculus [19]): 20.42 g; inhibition in vivo at 20 mg/kg [20]: 96.9%; Activity (Mus musculus [21]): 22 g
N#CCc1ccc(Nc2ncnc3ccc(-c4ccccc4)cc23)cc1	> 10 µM	> 10 µM	26 µM	6.95 µM	38 µM	23 µM	0.475 µM	14 µM	38 µM	36.8%	> 21	14.6	> 21	
N#CCc1ccc(Nc2ncnc3ccc(-c4cccc(O)c4)cc23)cc1			37 µM		28 µM	24 µM		15 µM	36 µM	69.9%	5.8	16	2.3	solubility thermodynamic at 4 h [26]: 5 µg/mL (≈ 14.2 µM); solubility thermodynamic at 4 h [27]: 125 µg/mL (≈ 355 µM); solubility thermodynamic at 4 h [28]: 5 µg/mL (≈ 14.2 µM); solubility thermodynamic at 4 h [29]: 5 µg/mL (≈ 14.2 µM)
Nc1nc2cc(-c3ccc4ncc(C(=O)N5CCOCC5)n4c3)ccc2o1 [SERABELISIB]														IC50 [30]: 1.9 µM; IC50 [31]: 4.5 µM; IC50 [32]: 0.015 µM; IC50 [33]: 13.9 µM
